Results gathered from unrelated publications.
Protocols differ between the studies behind these lines.
Target: 5-hydroxytryptamine receptor 1A (HTR1A, Homo sapiens, UniProt P08908)
One construct used (P08908 1-422): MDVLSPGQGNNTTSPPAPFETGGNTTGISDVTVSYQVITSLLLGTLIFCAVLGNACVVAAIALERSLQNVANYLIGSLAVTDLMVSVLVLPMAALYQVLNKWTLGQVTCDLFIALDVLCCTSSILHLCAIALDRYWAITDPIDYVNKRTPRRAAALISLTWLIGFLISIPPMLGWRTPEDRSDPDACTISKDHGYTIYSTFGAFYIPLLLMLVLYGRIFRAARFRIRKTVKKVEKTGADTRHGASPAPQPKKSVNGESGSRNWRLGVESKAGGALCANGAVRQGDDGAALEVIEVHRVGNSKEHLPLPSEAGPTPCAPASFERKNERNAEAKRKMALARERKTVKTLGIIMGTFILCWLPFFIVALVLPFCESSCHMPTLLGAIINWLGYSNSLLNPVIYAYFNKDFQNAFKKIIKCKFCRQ

SMILES | assay | measurement | result
CCCC[C@H](NC(=O)[C@H](C)c1c(C)[nH]c2ccc(O)cc12)c1ncc(-c2cc3ccccc3nc2OC)[nH]1 | cell-free assay | Ki | 2080 nM
CCOc1c(O)cc(Br)c2c1CN1CCc3cc(OCC(F)F)c(O)cc3[C@@H]1C2 | cell-free assay, radioligand | Ki | 334 nM
CCNC(=O)c1cc2c(N3CCOC[C@@H]3C)ccnc2[nH]1 | cell-free assay, radioligand | Ki | > 10000 nM
CN1CCCCC1CCN1c2ccccc2Sc2ccc([S+](C)[O-])cc21 (stereo not drawn) | ligand displacement, radioligand | IC50 | 33.1 nM
COc1ccccc1N1CCN(CCCCOc2ccc3c(c2)NC(=O)CC3)CC1 | ligand displacement, radioligand | Ki | 0.28 nM
CN(CCCCNC(=O)c1cc2ccccc2[nH]1)[C@@H]1Cc2cccc3[nH]c(=O)n(c23)C1 | ligand displacement, radioligand | Ki | 127 nM
O=C1c2ccccc2CCN1CCCCN1CCN(c2cccc(Cl)c2Cl)CC1 | ligand displacement, radioligand | Ki | 1.5 nM
C[C@@H]1Cc2ccccc2N1C(=O)NCCCCN(C)[C@@H]1Cc2cccc3[nH]c(=O)n(c23)C1 | ligand displacement, radioligand | Ki | 33.2 nM
CCCCN1CCC(COC(=O)c2ccc(N)c(OCF)c2)CC1 | cell-free assay, radioligand | Ki | > 10000 nM
